{
  "source": "ChEMBL document CHEMBL1137631",
  "about": "“Artemisinin-resistant mutants of Toxoplasma gondii have altered calcium homeostasis” (Antimicrob Agents Chemother, 2007)",
  "type_in_all_cases": "functional, organism-based",
  "key": {"[1]": {"system": "Toxoplasma gondii", "experiment": "Antiparasitic activity against artemisinin-resistant Toxoplasma gondii KN200-1 infected in HFF cells after 72 hrs by beta-galactosidase reporter gene assay", "procedure,_shortened": "(§1)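 Tachyzoites inoculated into HFF monolayers, quadruplicate wells per sample; compounds 10 nM to 100 μM for 3 days at 37°C. Monolayers lysed 10 min at 50°C (HEPES pH 8.0, Triton X-100, DTT), then phosphate buffer pH 7.3 added, chlorophenol red-β-D-galactopyranoside substrate, A570 read.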"}, "[2]": {"system": "Toxoplasma gondii", "experiment": "Antiparasitic activity against artemisinin-resistant Toxoplasma gondii STL500-10A infected in HFF cells after 72 hrs by beta-galactosidase reporter gene assay", "procedure,_shortened": "as §1"}, "[3]": {"system": "Toxoplasma gondii", "experiment": "Antiparasitic activity against artemisinin-resistant Toxoplasma gondii KN200-6 infected in HFF cells after 72 hrs by beta-galactosidase reporter gene assay", "procedure,_shortened": "as §1"}, "[4]": {"system": "Toxoplasma gondii", "experiment": "Antiparasitic activity against Toxoplasma gondii ATCC 50839 infected in HFF cells after 72 hrs by beta-galactosidase reporter gene assay", "procedure,_shortened": "as §1"}, "[5]": {"system": "Toxoplasma gondii", "experiment": "Increase in intracellular calcium level in artemisinin-resistant Toxoplasma gondii KN200-1 at 20 uM by fura-2-AM dye based fluorimetric method", "procedure,_shortened": "(§2)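 Freshly harvested tachyzoites loaded with 5.2 μM fura-2-AM in HEPES-buffered saline pH 7.4 plus 1.5% sucrose, 30 min at 26°C, washed; 2×10^7 cells/ml, room temperature, no extracellular calcium (1 mM EGTA). Excitation 340/380 nm, emission 510 nm; [Ca2+]i calibrated with Ca2+-EGTA buffers after background subtraction; three independent experiments.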"}, "[6]": {"system": "Toxoplasma gondii", "experiment": "Increase in intracellular calcium level in artemisinin-resistant Toxoplasma gondii STL500-10A at 20 uM by fura-2-AM dye based fluorimetric method", "procedure,_shortened": "as §2"}, "[7]": {"system": "Toxoplasma gondii", "experiment": "Increase in intracellular calcium level in Toxoplasma gondii ATCC 50839 at 20 uM by fura-2-AM dye based fluorimetric method", "procedure,_shortened": "as §2"}, "[8]": {"system": "Toxoplasma gondii", "experiment": "Induction of […] MIC2 protein secretion in artemisinin-resistant Toxoplasma gondii A2"}, "[9]": {"system": "Toxoplasma gondii", "experiment": "Increase in intracellular calcium level in artemisinin-resistant Toxoplasma gondii KN200-6 at 20 uM by fura-2-AM dye based fluorimetric method", "procedure,_shortened": "as §2"}, "[10]": {"system": "Toxoplasma gondii", "experiment": "Induction of […] MIC2 protein secretion in Toxoplasma gondii ATCC 50839 at 10 uM treated for 10 mins by Western blot", "procedure,_shortened": "(§3)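 Freshly egressed parasites in DMEM/HEPES with 3% FBS, treated 10 min at 18°C (1% ethanol vehicle), then 2 min at 37°C to secrete, chilled, centrifuged at 400 × g. Supernatant and pellet resolved by 15% SDS-PAGE, Western blotted with rabbit anti-MIC2 (1:10,000) and anti-β-galactosidase (1:300) antibodies.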"}, "[11]": {"system": "Toxoplasma gondii", "experiment": "Increase in intracellular calcium level in artemisinin-resistant Toxoplasma gondii STL500-10A at 1 uM by fura-2-AM dye based fluorimetric method in presence of extracellular calcium", "procedure,_shortened": "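Freshly harvested tachyzoites loaded with 5.2 μM fura-2-AM in HEPES-buffered saline pH 7.4 plus 1.5% sucrose, 30 min at 26°C, washed; 2×10^7 cells/ml, room temperature, 1 mM extracellular CaCl2. 340/380 nm excitation ratio, 510 nm emission; [Ca2+]i calibrated with Ca2+-EGTA buffers; three independent experiments.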"}, "[12]": {"system": "Toxoplasma gondii", "experiment": "Increase in intracellular calcium level in Toxoplasma gondii ATCC 50839 at 1 uM by fura-2-AM dye based fluorimetric method", "procedure,_shortened": "as §2"}, "[13]": {"system": "Toxoplasma gondii", "experiment": "Induction of […] MIC2 protein secretion in artemisinin-resistant Toxoplasma gondii STL500-10A at 10 uM treated for 10 mins by Western blot", "procedure,_shortened": "as §3"}, "[14]": {"system": "Toxoplasma gondii", "experiment": "Increase in intracellular calcium level in artemisinin-resistant Toxoplasma gondii KN200-6 at 1 uM by fura-2-AM dye based fluorimetric method", "procedure,_shortened": "as §2"}, "[15]": {"system": "Toxoplasma gondii", "experiment": "Induction of […] MIC2 protein secretion in artemisinin-resistant Toxoplasma gondii KN200-6 at 10 uM treated for 10 mins by Western blot", "procedure,_shortened": "as §3"}, "[16]": {"system": "Toxoplasma gondii", "experiment": "Induction of […] MIC2 protein secretion in artemisinin-resistant Toxoplasma gondii KN200-1 at 10 uM treated for 10 mins by Western blot", "procedure,_shortened": "as §3"}, "[17]": {"system": "Toxoplasma gondii", "experiment": "Increase in intracellular calcium level in artemisinin-resistant Toxoplasma gondii KN200-1 at 1 uM by fura-2-AM dye based fluorimetric method", "procedure,_shortened": "as §2"}, "[18]": {"system": "Toxoplasma gondii", "experiment": "Increase in intracellular calcium level in artemisinin-resistant Toxoplasma gondii STL500-10A at 1 uM by fura-2-AM dye based fluorimetric method", "procedure,_shortened": "as §2"}, "[19]": {"details": "Toxoplasma gondii, KN200-1, HFF, 72 h, read-out: EC50"}, "[20]": {"details": "Toxoplasma gondii, STL500-10A, HFF, 72 h, read-out: EC50"}, "[21]": {"details": "Toxoplasma gondii, KN200-6, HFF, 72 h, read-out: EC50"}, "[22]": {"details": "Toxoplasma gondii, ATCC 50839, HFF, 72 h, read-out: EC50"}},
  "note": "Calls of active or inactive are those of the source. No cut-off for these calls is given here.",
  "data": [
    {"smiles": "CCc1nc(N)nc(N)c1-c1ccc(Cl)cc1", "note": "[PYRIMETHAMINE]", "values": [
      {"measurement": "EC50", "setting": "[1]; [19]", "value": 0.29, "unit": "µM"},
      {"measurement": "EC50", "setting": "[2]; [20]", "value": 0.24, "unit": "µM"},
      {"measurement": "EC50", "setting": "[3]; [21]", "value": 0.27, "unit": "µM"},
      {"measurement": "EC50", "setting": "[4]; [22]", "value": 0.21, "unit": "µM"}
    ]},
    {"smiles": "O=c1[nH]c(=O)n([C@H]2C[C@H](O)[C@@H](CO)O2)cc1F", "note": "[FLOXURIDINE]", "values": [
      {"measurement": "EC50", "setting": "[1]; [19]", "value": 1.13, "unit": "µM"},
      {"measurement": "EC50", "setting": "[2]; [20]", "value": 0.96, "unit": "µM"},
      {"measurement": "EC50", "setting": "[3]; [21]", "value": 1.19, "unit": "µM"},
      {"measurement": "EC50", "setting": "[4]; [22]", "value": 0.91, "unit": "µM"}
    ]},
    {"smiles": "C[C@@H]1CC[C@H]2[C@@H](C)C(=O)O[C@@H]3O[C@@]4(C)CC[C@@H]1[C@]32O4", "note": "[DEOXYARTEMISININ]", "values": [
      {"measurement": "EC50", "setting": "[1]; hff", "value": "Not Active"},
      {"measurement": "EC50", "setting": "[2]; hff", "value": "Not Active"},
      {"measurement": "EC50", "setting": "[3]; hff", "value": "Not Active"},
      {"measurement": "EC50", "setting": "[4]; hff", "value": "Not Active"}
    ]},
    {"smiles": "C[C@@H]1CC[C@H]2[C@H](C)CO[C@@H]3O[C@@]4(C)CC[C@@H]1[C@]32OO4", "note": "[9-EPI-10-DEOXOARTEMISININ]", "values": [
      {"measurement": "EC50", "setting": "[1]; hff", "value": "Active"},
      {"measurement": "EC50", "setting": "[2]; hff", "value": "Active"},
      {"measurement": "EC50", "setting": "[3]; hff", "value": "Active"}
    ]},
    {"smiles": "C[C@H]1[C@H](N2CCS(=O)(=O)CC2)O[C@@H]2O[C@@]3(C)CC[C@H]4[C@H](C)CC[C@@H]1[C@@]24OO3", "note": "[ARTEMIFONE]", "values": [
      {"measurement": "EC50", "setting": "[4]; [22]", "value": 0.03, "unit": "µM"}
    ]},
    {"smiles": "C[C@@H]1CC[C@H]2[C@@H](C)C(=O)O[C@@H]3O[C@@]4(C)CC[C@@H]1[C@]32OO4", "note": "[ARTEMISININ]", "values": [
      {"measurement": "EC90", "setting": "[1]; Toxoplasma gondii, KN200-1, HFF, 72 h", "value": 6.85, "unit": "µM"},
      {"measurement": "EC50", "setting": "[1]; [19]", "value": 1.73, "unit": "µM"},
      {"measurement": "Activity", "setting": "[5]", "value": "Active"},
      {"measurement": "Activity", "setting": "[6]", "value": "Active"},
      {"measurement": "EC90", "setting": "[2]; Toxoplasma gondii, STL500-10A, HFF, 72 h", "value": 4.77, "unit": "µM"},
      {"measurement": "EC50", "setting": "[2]; [20]", "value": 1.8, "unit": "µM"},
      {"measurement": "Activity", "setting": "[7]", "value": "Active"},
      {"measurement": "EC90", "setting": "[3]; Toxoplasma gondii, KN200-6, HFF, 72 h", "value": 8.55, "unit": "µM"},
      {"measurement": "EC50", "setting": "[3]; [21]", "value": 1.51, "unit": "µM"},
      {"measurement": "EC90", "setting": "[4]; Toxoplasma gondii, ATCC 50839, HFF, 72 h", "value": 1.24, "unit": "µM"},
      {"measurement": "EC50", "setting": "[4]; [22]", "value": 0.8, "unit": "µM"},
      {"measurement": "Activity", "setting": "[8]", "value": "inactive"},
      {"measurement": "Activity", "setting": "[9]", "value": "Active"}
    ]},
    {"smiles": "C/C=C(/C)C(=O)O[C@H]1C(C)=C2[C@H]([C@@H]1OC(=O)CCCCCCC)[C@@](C)(OC(C)=O)C[C@H](OC(=O)CCC)[C@@]1(O)[C@H]2OC(=O)[C@@]1(C)O", "values": [
      {"measurement": "Activity", "setting": "[10]", "value": "Active"},
      {"measurement": "Activity", "setting": "[11]", "value": "Active"},
      {"measurement": "Activity", "setting": "[12]", "value": "Active"},
      {"measurement": "Activity", "setting": "[13]", "value": "Active"},
      {"measurement": "Activity", "setting": "[14]", "value": "Active"},
      {"measurement": "Activity", "setting": "[8]", "value": "Active"},
      {"measurement": "Activity", "setting": "[15]", "value": "Active"},
      {"measurement": "Activity", "setting": "[16]", "value": "Active"},
      {"measurement": "Activity", "setting": "[17]", "value": "Active"},
      {"measurement": "Activity", "setting": "[18]", "value": "Active"}
    ]}
  ]
}
